Experimental findings from ChEMBL document CHEMBL4261600 (Eur J Med Chem, 2018) are described below.

Usually GI50 stands for the concentration at which growth is held to half of that of the control. High values mean lower sensitivity of the cells, low ones greater sensitivity of the cells. By half-life is commonly meant the time in which the quantity being followed falls by half. Read a low half-life as rapid decline.

In data set [1] the target is Ankyrin repeat and protein kinase domain-containing protein 1 (Homo sapiens) (UniProt Q8NFD2). As to the kind of experiment: Binding affinity to wild-type human partial length ANKK1 (M1 to A305 residues) expressed in mammalian expression system assessed as remaining unbound target protein level at 1000 nM by Kinomescan method relative to control. In outline:
(§1)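 Profiled in a KINOMEscan binding panel with the inhibitor at a single concentration of 1 μM. Binding to each kinase was read out as percent of control, relative to a DMSO control. Strong binders were defined as those with a percent control value below 1.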

The target of data set [2] is Cyclin-G-associated kinase (Homo sapiens) (UniProt O14976). Briefly: Binding affinity to wild-type human partial length GAK (G13 to Y338 residues) expressed in bacterial expression system assessed as remaining unbound target protein level at 1000 nM by Kinomescan method relative to control.
A further data set relates to A-431. Briefly: Antiproliferative activity against human A431 cells after 72 hrs by Celltiter-Glo assay. Type of data set: functional. The following applies: A-431, 72 h. In outline:
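Cells seeded at 3000/well in 96-well plates, exposed to serially diluted compound for 72 h at 37 °C, 5% CO2. Viability read by CellTiter-Glo luminescence and normalized to DMSO control. GI50 derived from curve fit, mean of three independent measurements. Culture media: DMEM/10% FBS for adherent lines; IMDM for MV4-11 and MEC-1/2; RPMI 1640 for suspension lines and CHL.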
Background: ATP-based viability assays read luminescence as a measure of living cells.

In data set [3] the target is Calcium/calmodulin-dependent protein kinase type 1D (Homo sapiens) (UniProt Q8IU85). Briefly: Binding affinity to wild-type human partial length CAMK1D (M1 to K299 residues) expressed in bacterial expression system assessed as remaining unbound target protein level at 1000 nM by Kinomescan method relative to control. In outline:
as §1

In data set [4] the target is Dual specificity mitogen-activated protein kinase kinase 5 (Homo sapiens) (UniProt Q13163). As to the kind of experiment: Binding affinity to wild-type human partial length MEK5 (L98 to P448 residues) expressed in mammalian expression system assessed as remaining unbound target protein level at 1000 nM by Kinomescan method relative to control. In short, it runs like this: (§2)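 KINOMEscan binding panel of 468 kinases/mutants. Inhibitor was tested at a single concentration of 1 μM. Binding is reported as percent of control, defined relative to a DMSO control.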

The target in data set [5] is Fibroblast growth factor receptor 2 (Homo sapiens) (UniProt P21802). Briefly: Binding affinity to wild-type human partial length FGFR2 (D457 to E769 residues) expressed in bacterial expression system assessed as remaining unbound target protein level at 1000 nM by Kinomescan method relative to control. In outline:
as §2

In data set [6] the target is Activin receptor type-1-like (Homo sapiens) (UniProt P37023). Briefly: Binding affinity to wild-type human ACVRL1 (L164 to Q503 residues) expressed in bacterial expression system assessed as remaining unbound target protein level at 1000 nM by Kinomescan method relative to control. In short, it runs like this: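 Single-point competition binding screen across a panel of 468 kinases and mutants, with the inhibitor at 1 μM. Binding is read out as percent of a DMSO control, and targets below 1 percent control were classed as strong binders.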

Data set [7] has as its target Serine/threonine-protein kinase DCLK2 (Homo sapiens) (UniProt Q8N568). Briefly: Binding affinity to wild-type human partial length DCAMKL2 (K273 to V664 residues) expressed in bacterial expression system assessed as remaining unbound target protein level at 1000 nM by Kinomescan method relative to control.
Data set [8] deals with Vascular endothelial growth factor receptor 2 (Homo sapiens, UniProt P35968). As to the kind of experiment: Binding affinity to wild-type human partial length VEGFR2 (R787 to P1253 residues) expressed in mammalian expression system assessed as remaining unbound target protein level at 1000 nM by Kinomescan method relative to control. The following applies: read-out: Activity.

Data set [9] can be described thus: Half life in Sprague-Dawley rat at 3 mg/kg, iv by LC-MS/MS analysis. Type of data set: ADME, organism-based. The settings on record: in vivo.
Data set [10] concerns the target Serine/threonine-protein kinase 33 (Homo sapiens) (UniProt Q9BYT3). As to the kind of experiment: Binding affinity to wild-type human full length STK33 (M1 to L514 residues) expressed in bacterial expression system assessed as remaining unbound target protein level at 1000 nM by Kinomescan method relative to control. In outline:
as §1

In data set [11] the target is Activin receptor type-1 (Homo sapiens) (UniProt Q04771). As to the kind of experiment: Binding affinity to wild-type human ACVR1 (C188 to C509 residues) expressed in bacterial expression system assessed as remaining unbound target protein level at 1000 nM by Kinomescan method relative to control. In short, it runs like this:
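KINOMEscan competitive binding profile at 1 μM inhibitor. Remaining target binding reported as percent of DMSO control.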

In data set [12] the target is Phosphatidylinositol 4-phosphate 5-kinase type-1 gamma (Homo sapiens) (UniProt O60331). Briefly: Binding affinity to wild-type human partial length PIP5K1C (M1 to T668 residues) expressed in mammalian expression system assessed as remaining unbound target protein level at 1000 nM by Kinomescan method relative to control.
Data set [13] concerns the target Ephrin type-B receptor 3 (Homo sapiens) (UniProt P54753). Briefly: Binding affinity to wild-type human partial length EPHB3 (Q599 to T928 residues) expressed in bacterial expression system assessed as remaining unbound target protein level at 1000 nM by Kinomescan method relative to control.
The target of data set [14] is Serine/threonine-protein kinase 17A (Homo sapiens) (UniProt Q9UEE5). Briefly: Binding affinity to wild-type human partial length DRAK1 (R32 to E363 residues) expressed in bacterial expression system assessed as remaining unbound target protein level at 1000 nM by Kinomescan method relative to control.
Data set [15] addresses Dual specificity protein kinase CLK2 (Homo sapiens) (UniProt P49760). Briefly: Binding affinity to wild-type human partial length CLK2 (D144 to R498 residues) expressed in bacterial expression system assessed as remaining unbound target protein level at 1000 nM by Kinomescan method relative to control. In outline:
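KINOMEscan competition binding profile across a panel of 468 kinases and mutants, with the inhibitor tested at a single concentration of 1 μM. Binding is reported as percent of control, meaning signal relative to a DMSO control.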

The target in data set [16] is Mitogen-activated protein kinase kinase kinase 9 (Homo sapiens) (UniProt P80192). As to the kind of experiment: Binding affinity to wild-type human partial length MLK1 (V88 to W426 residues) expressed in bacterial expression system assessed as remaining unbound target protein level at 1000 nM by Kinomescan method relative to control. In outline:
as §2

In data set [17] the target is RAC-beta serine/threonine-protein kinase (Homo sapiens) (UniProt P31751). As to the kind of experiment: Binding affinity to wild-type human partial length AKT2 expressed in bacterial expression system assessed as remaining unbound target protein level at 1000 nM by Kinomescan method relative to control. In short, it runs like this: as §1
Data set [18] concerns the target Tyrosine-protein kinase ITK/TSK (Homo sapiens) (UniProt Q08881). As to the kind of experiment: Binding affinity to wild-type human partial length ITK (R335 to L620 residues) expressed in bacterial expression system assessed as remaining unbound target protein level at 1000 nM by Kinomescan method relative to control.
Data set [19] concerns the target Ribosomal protein S6 kinase alpha-5 (Homo sapiens) (UniProt O75582). Briefly: Binding affinity to wild-type human partial length N-terminal RPS6KA5 kinase domain 1 expressed in bacterial expression system assessed as remaining unbound target protein level at 1000 nM by Kinomescan method relative to control.

Serine/threonine-protein kinase DCLK2 (Homo sapiens), sequence (Q8N568 whole entry, the tested form may be a part): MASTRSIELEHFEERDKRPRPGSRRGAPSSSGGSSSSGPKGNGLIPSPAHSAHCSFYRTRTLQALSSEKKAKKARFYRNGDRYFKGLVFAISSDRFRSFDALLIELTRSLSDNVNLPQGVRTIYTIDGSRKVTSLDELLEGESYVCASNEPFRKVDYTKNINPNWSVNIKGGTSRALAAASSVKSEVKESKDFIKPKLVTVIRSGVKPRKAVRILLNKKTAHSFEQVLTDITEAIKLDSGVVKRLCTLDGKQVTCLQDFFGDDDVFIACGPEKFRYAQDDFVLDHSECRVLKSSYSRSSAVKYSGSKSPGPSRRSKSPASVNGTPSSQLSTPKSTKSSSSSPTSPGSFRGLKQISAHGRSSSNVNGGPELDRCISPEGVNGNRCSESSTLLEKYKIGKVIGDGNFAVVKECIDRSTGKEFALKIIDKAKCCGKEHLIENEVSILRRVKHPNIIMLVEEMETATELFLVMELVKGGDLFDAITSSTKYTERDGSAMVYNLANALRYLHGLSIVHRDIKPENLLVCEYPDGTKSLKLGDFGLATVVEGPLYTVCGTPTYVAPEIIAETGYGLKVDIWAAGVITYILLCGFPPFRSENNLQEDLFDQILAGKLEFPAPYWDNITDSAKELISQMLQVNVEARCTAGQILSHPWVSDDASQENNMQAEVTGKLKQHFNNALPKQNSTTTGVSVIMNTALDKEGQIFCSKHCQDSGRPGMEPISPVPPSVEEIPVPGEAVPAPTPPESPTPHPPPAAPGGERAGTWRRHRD
Vascular endothelial growth factor receptor 2, sequence (P35968 whole entry, the tested form may be a part): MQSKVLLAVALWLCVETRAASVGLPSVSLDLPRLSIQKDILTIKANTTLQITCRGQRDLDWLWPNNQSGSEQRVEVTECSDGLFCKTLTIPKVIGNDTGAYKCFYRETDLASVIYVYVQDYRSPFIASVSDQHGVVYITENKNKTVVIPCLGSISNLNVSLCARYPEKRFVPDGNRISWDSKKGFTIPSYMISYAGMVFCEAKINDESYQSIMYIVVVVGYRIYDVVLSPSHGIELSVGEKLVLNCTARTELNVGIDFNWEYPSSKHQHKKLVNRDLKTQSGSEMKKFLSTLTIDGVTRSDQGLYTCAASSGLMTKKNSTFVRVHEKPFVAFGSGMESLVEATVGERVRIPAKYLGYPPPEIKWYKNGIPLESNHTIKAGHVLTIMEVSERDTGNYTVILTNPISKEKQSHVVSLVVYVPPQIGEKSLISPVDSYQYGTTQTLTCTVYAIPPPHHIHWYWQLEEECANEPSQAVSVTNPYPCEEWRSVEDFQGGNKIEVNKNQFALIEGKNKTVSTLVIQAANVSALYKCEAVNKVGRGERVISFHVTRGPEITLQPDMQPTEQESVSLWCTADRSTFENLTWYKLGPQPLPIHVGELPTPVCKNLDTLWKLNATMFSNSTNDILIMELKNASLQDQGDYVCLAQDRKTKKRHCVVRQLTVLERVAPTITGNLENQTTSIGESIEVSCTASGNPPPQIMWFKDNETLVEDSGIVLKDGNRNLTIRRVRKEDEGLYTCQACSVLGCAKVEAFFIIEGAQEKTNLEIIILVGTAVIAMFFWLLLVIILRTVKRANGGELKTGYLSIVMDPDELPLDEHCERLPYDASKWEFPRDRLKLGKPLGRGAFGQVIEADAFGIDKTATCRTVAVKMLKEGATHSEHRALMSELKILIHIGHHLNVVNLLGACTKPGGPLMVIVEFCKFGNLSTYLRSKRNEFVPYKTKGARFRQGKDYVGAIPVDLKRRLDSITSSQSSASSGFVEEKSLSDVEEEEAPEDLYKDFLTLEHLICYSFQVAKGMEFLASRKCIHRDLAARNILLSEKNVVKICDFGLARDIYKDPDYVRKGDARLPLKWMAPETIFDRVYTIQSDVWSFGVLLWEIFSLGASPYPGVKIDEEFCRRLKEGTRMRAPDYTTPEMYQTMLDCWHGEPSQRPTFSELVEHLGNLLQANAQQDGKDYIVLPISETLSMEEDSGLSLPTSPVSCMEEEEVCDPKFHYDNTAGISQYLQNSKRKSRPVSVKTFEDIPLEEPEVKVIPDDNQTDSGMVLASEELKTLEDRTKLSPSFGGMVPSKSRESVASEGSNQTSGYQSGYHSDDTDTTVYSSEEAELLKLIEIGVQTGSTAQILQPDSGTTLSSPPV
RAC-beta serine/threonine-protein kinase (Homo sapiens), sequence (P31751 whole entry, the tested form may be a part): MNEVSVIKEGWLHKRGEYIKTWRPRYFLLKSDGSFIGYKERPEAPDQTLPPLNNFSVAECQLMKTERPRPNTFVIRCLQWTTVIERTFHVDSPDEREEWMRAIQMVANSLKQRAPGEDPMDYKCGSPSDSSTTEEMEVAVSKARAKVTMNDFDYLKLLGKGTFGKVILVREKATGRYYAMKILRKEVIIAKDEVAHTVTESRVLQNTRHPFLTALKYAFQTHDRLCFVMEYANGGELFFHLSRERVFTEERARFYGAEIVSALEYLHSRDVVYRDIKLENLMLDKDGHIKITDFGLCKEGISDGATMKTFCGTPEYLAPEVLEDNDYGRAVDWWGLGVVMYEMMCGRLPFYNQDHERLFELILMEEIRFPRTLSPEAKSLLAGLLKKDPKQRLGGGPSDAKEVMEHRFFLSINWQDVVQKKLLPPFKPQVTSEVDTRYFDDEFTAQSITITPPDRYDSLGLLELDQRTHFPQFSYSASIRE
Activin receptor type-1-like (Homo sapiens), sequence (P37023 whole entry, the tested form may be a part): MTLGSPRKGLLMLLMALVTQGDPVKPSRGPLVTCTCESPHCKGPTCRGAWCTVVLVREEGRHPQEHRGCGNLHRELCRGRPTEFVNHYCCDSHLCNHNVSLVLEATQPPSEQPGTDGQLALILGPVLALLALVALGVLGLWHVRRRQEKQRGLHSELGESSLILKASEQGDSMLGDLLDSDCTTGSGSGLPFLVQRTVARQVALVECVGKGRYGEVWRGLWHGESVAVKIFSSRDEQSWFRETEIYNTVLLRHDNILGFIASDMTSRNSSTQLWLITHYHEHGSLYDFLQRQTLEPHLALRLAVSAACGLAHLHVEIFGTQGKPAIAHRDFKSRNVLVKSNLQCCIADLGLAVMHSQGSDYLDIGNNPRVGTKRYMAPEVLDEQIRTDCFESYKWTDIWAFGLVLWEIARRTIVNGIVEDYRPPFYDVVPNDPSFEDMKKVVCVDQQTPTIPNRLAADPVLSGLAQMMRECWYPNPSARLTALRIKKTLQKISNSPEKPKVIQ
Ephrin type-B receptor 3 (Homo sapiens), sequence (P54753 whole entry, the tested form may be a part): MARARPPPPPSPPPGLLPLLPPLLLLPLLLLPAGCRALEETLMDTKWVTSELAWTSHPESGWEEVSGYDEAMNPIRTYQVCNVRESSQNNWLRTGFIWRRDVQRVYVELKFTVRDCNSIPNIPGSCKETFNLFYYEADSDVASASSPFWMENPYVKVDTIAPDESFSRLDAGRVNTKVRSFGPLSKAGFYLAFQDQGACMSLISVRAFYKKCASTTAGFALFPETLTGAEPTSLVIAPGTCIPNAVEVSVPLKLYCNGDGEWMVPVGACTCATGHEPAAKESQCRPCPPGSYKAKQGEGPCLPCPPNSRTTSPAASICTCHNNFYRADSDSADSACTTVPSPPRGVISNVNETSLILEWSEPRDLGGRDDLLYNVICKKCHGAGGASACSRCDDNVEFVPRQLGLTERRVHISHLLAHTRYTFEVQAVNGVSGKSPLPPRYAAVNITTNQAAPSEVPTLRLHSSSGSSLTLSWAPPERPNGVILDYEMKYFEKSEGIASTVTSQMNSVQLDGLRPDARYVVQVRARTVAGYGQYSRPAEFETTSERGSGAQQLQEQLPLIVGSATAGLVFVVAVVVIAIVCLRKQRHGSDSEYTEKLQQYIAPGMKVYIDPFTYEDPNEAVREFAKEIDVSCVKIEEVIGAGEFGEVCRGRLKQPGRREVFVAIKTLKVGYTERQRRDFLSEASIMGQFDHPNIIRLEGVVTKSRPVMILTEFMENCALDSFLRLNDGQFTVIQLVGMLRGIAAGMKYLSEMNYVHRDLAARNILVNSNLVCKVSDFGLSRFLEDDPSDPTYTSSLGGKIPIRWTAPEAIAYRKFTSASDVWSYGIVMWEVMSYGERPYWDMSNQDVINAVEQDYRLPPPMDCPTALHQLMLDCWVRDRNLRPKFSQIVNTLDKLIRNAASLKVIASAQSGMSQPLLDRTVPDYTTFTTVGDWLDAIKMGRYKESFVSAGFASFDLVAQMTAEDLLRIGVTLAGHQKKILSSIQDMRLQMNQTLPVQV
Calcium/calmodulin-dependent protein kinase type 1D (Homo sapiens), sequence (Q8IU85 whole entry, looked up, the tested form may be a part): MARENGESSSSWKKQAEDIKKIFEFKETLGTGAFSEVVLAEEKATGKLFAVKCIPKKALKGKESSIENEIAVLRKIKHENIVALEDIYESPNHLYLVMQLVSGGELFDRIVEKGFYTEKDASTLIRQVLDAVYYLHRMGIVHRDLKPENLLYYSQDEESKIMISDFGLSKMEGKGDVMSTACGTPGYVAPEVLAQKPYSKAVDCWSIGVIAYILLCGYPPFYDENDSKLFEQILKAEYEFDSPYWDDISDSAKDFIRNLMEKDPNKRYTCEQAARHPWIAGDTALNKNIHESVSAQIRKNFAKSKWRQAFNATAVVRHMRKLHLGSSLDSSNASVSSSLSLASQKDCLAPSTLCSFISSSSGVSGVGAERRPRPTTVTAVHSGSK
Dual specificity protein kinase CLK2 (Homo sapiens), sequence (P49760 whole entry, looked up, the tested form may be a part): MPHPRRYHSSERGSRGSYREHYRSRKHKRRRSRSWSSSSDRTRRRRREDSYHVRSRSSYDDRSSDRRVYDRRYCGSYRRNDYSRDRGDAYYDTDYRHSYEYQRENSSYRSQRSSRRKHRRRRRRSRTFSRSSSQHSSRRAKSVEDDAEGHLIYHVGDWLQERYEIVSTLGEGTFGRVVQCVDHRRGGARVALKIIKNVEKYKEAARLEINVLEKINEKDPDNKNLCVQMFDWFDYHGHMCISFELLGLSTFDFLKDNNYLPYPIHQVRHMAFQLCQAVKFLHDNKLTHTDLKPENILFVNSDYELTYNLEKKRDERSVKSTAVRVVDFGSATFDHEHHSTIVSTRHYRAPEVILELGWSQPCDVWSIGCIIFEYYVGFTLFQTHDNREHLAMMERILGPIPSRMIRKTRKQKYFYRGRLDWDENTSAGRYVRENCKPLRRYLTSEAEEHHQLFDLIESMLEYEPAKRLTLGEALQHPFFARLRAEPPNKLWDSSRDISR

In the case of `COCCN[C@H]1CC[C@H](Nc2cc(-c3csc(NCC4(C#N)CCOCC4)n3)c(Cl)cn2)CC1`, the Activity in data set [1] was determined as 100%; in data set [2], 100%; in data set [3] it was 100%; in data set [4] it was 81%; in data set [5] it was 93%; in data set [6] it was 100%. The Activity turned out to be 96% in [7]; 78% in data set [10]; 91% in data set [11]; 100% in [12]; 100% in data set [13]; 100% in data set [14]. Moreover, the Activity came out at 38% in data set [15]; 86% in data set [16]; 88% in data set [17]; 84% in data set [18]; 100% in data set [19]. In the data set on A-431, this compound came in with a GI50 of 19 nM. Also, the activity at 1 µM in data set [8] worked out at 98%. Moreover, the half-life in data set [9] was 6.8 h.
